How the values were obtained:
[1] = molecular target: Epidermal growth factor receptor (Homo sapiens) (UniProt P00533); test: Inhibition of EGFR at 10 uM
[2] = molecular target: Protein kinase C zeta type (Homo sapiens) (UniProt Q05513); test: Inhibition of PRKCZ at 1 uM
[3] = molecular target: Cyclin-dependent kinase 6 (Homo sapiens) (UniProt Q00534); test: Inhibition of CDK6 at 1 uM
[4] = Half life in human liver microsomes at 1 uM by LC/MS/MS analysis; type: ADME, Microsome
Outline: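 Test compound incubated with human liver microsomes to measure Phase I metabolic stability. Remaining compound quantified by LC/MS/MS, and stability reported as half-life (T1/2) in minutes.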

[5] = molecular target: Casein kinase II subunit alpha (Homo sapiens) (UniProt P68400); test: Inhibition of CSNK2A1 at 10 uM
[6] = molecular target: Rho-associated protein kinase 1 (Homo sapiens) (UniProt Q13464); test: Inhibition of ROCK1 at 10 uM
[7] = molecular target: Dual specificity protein kinase CLK1 (Homo sapiens) (UniProt P49759); test: Inhibition of CLK1 at 1 uM
[8] = molecular target: Serine/threonine-protein kinase MARK1 (Homo sapiens) (UniProt Q9P0L2); test: Inhibition of MARK1 at 1 uM
[9] = molecular target: Voltage-gated inwardly rectifying potassium channel KCNH2 (Homo sapiens, UniProt Q12809); test: Displacement of labeled dofetilide from human ERG
[10] = molecular target: Serine/threonine-protein kinase Sgk1 (Homo sapiens) (UniProt O00141); test: Inhibition of SGK1 at 10 uM
[11] = molecular target: Tyrosine-protein kinase JAK3 (Homo sapiens) (UniProt P52333); test: Inhibition of JAK3 at 10 uM
[12] = molecular target: 3-phosphoinositide-dependent protein kinase 1 (Homo sapiens) (UniProt O15530); test: Inhibition of PDPK1 at 10 uM
[13] = molecular target: Serine/threonine-protein kinase pim-2 (Homo sapiens) (UniProt Q9P1W9); test: Inhibition of PIM2 at 1 uM
[14] = molecular target: Serine/threonine-protein kinase TAO3 (Homo sapiens) (UniProt Q9H2K8); test: Inhibition of TAOK3 at 10 uM
[15] = molecular target: Myosin light chain kinase 2, skeletal/cardiac muscle (Homo sapiens) (UniProt Q9H1R3); test: Inhibition of MYLK2 at 10 uM
[16] = molecular target: Glycogen synthase kinase-3 beta (Homo sapiens) (UniProt P49841); test: Inhibition of GSK3b at 1 uM
CYP2D6 = CYP2D6 (Homo sapiens, UniProt P10635); test: Inhibition of CYP2D6 at 3 uM by LC/MS/MS analysis; type: ADME
[17] = molecular target: 3-phosphoinositide-dependent protein kinase 1 (Homo sapiens) (UniProt O15530); test: Inhibition of PDPK1 at 1 uM
[18] = molecular target: cAMP-dependent protein kinase catalytic subunit alpha (Homo sapiens) (UniProt P17612); test: Inhibition of PRKACA at 10 uM
[19] = molecular target: MAP kinase-activated protein kinase 2 (Homo sapiens) (UniProt P49137); test: Inhibition of MAPKAPK2 at 1 uM
[20] = molecular target: Casein kinase I isoform delta (Homo sapiens) (UniProt P48730); test: Inhibition of CSNK1D at 10 uM
[21] = molecular target: RAC-alpha serine/threonine-protein kinase (Homo sapiens) (UniProt P31749); test: Inhibition of AKT1 at 1 uM
[22] = molecular target: Glycogen synthase kinase-3 beta (Homo sapiens) (UniProt P49841); test: Inhibition of GSK3b at 10 uM
[23] = molecular target: Mitogen-activated protein kinase 14 (Homo sapiens) (UniProt Q16539); test: Inhibition of MAPK14 at 10 uM
[24] = molecular target: Mitogen-activated protein kinase kinase kinase 9 (Homo sapiens) (UniProt P80192); test: Inhibition of MAP3K9 at 1 uM
[25] = molecular target: Serine/threonine-protein kinase PAK 4 (Homo sapiens) (UniProt O96013); test: Inhibition of PAK4 at 1 uM
[26] = molecular target: Serine/threonine-protein kinase TAO3 (Homo sapiens) (UniProt Q9H2K8); test: Inhibition of TAOK3 at 1 uM
[27] = molecular target: Vascular endothelial growth factor receptor 2 (Homo sapiens) (UniProt P35968); test: Inhibition of KDR at 1 uM
[28] = molecular target: Serine/threonine-protein kinase pim-2 (Homo sapiens) (UniProt Q9P1W9); test: Inhibition of PIM2 at 10 uM
[29] = molecular target: Insulin receptor (Homo sapiens) (UniProt P06213); test: Inhibition of INSR at 10 uM
[30] = molecular target: Serine/threonine-protein kinase Chk2 (Homo sapiens) (UniProt O96017); test: Inhibition of CHEK2 at 1 uM
[31] = molecular target: Cyclin-dependent kinase 2 (Homo sapiens) (UniProt P24941); test: Inhibition of CDK2 at 10 uM
[32] = molecular target: Epidermal growth factor receptor (Homo sapiens) (UniProt P00533); test: Inhibition of EGFR at 1 uM
[33] = molecular target: Tyrosine-protein kinase ABL1 (Homo sapiens) (UniProt P00519); test: Inhibition of ABL1 at 1 uM
[34] = molecular target: Inhibitor of nuclear factor kappa-B kinase subunit epsilon (Homo sapiens) (UniProt Q14164); test: Inhibition of IKBKE at 10 uM
[35] = molecular target: Mitogen-activated protein kinase 1 (Homo sapiens) (UniProt P28482); test: Inhibition of MAPK1 at 1 uM
[36] = molecular target: Hepatocyte growth factor receptor (Homo sapiens) (UniProt P08581); test: Inhibition of MET at 1 uM
CYP3A4 = CYP3A4 (Homo sapiens, UniProt P08684); test: Inhibition of CYP3A4 at 3 uM by LC/MS/MS analysis; type: ADME
[37] = molecular target: Tyrosine-protein kinase Lck (Homo sapiens) (UniProt P06239); test: Inhibition of LCK at 10 uM
[38] = molecular target: Tyrosine-protein kinase ABL1 (Homo sapiens) (UniProt P00519); test: Inhibition of ABL1 at 10 uM
[39] = molecular target: Protein kinase C beta type (Homo sapiens) (UniProt P05771); test: Inhibition of PRKCB at 10 uM
[40] = molecular target: Calcium/calmodulin-dependent protein kinase type 1 (Homo sapiens) (UniProt Q14012); test: Inhibition of CAMK1 at 10 uM
[41] = molecular target: Tyrosine-protein kinase JAK3 (Homo sapiens) (UniProt P52333); test: Inhibition of JAK3 at 1 uM
[42] = molecular target: Serine/threonine-protein kinase Nek2 (Homo sapiens) (UniProt P51955); test: Inhibition of NEK2 at 10 uM
[43] = molecular target: Vascular endothelial growth factor receptor 2 (Homo sapiens) (UniProt P35968); test: Inhibition of KDR at 10 uM
[44] = molecular target: Fibroblast growth factor receptor 1 (Homo sapiens) (UniProt P11362); test: Inhibition of FGFR1 at 10 uM
[45] = molecular target: Serine/threonine-protein kinase 3 (Homo sapiens) (UniProt Q13188); test: Inhibition of STK3 at 1 uM
[46] = molecular target: Serine/threonine-protein kinase Nek2 (Homo sapiens) (UniProt P51955); test: Inhibition of NEK2 at 1 uM
[47] = molecular target: Calcium/calmodulin-dependent protein kinase type 1 (Homo sapiens) (UniProt Q14012); test: Inhibition of CAMK1 at 1 uM
[48] = molecular target: cAMP-dependent protein kinase catalytic subunit alpha (Homo sapiens) (UniProt P17612); test: Inhibition of PRKACA at 1 uM
CYP2C9 = CYP2C9 (Homo sapiens, UniProt P11712); test: Inhibition of CYP2C9 at 3 uM by LC/MS/MS analysis; type: ADME
[49] = molecular target: Mitogen-activated protein kinase 14 (Homo sapiens) (UniProt Q16539); test: Inhibition of MAPK14 at 1 uM

Vascular endothelial growth factor receptor 2 (Homo sapiens), sequence (P35968 whole entry): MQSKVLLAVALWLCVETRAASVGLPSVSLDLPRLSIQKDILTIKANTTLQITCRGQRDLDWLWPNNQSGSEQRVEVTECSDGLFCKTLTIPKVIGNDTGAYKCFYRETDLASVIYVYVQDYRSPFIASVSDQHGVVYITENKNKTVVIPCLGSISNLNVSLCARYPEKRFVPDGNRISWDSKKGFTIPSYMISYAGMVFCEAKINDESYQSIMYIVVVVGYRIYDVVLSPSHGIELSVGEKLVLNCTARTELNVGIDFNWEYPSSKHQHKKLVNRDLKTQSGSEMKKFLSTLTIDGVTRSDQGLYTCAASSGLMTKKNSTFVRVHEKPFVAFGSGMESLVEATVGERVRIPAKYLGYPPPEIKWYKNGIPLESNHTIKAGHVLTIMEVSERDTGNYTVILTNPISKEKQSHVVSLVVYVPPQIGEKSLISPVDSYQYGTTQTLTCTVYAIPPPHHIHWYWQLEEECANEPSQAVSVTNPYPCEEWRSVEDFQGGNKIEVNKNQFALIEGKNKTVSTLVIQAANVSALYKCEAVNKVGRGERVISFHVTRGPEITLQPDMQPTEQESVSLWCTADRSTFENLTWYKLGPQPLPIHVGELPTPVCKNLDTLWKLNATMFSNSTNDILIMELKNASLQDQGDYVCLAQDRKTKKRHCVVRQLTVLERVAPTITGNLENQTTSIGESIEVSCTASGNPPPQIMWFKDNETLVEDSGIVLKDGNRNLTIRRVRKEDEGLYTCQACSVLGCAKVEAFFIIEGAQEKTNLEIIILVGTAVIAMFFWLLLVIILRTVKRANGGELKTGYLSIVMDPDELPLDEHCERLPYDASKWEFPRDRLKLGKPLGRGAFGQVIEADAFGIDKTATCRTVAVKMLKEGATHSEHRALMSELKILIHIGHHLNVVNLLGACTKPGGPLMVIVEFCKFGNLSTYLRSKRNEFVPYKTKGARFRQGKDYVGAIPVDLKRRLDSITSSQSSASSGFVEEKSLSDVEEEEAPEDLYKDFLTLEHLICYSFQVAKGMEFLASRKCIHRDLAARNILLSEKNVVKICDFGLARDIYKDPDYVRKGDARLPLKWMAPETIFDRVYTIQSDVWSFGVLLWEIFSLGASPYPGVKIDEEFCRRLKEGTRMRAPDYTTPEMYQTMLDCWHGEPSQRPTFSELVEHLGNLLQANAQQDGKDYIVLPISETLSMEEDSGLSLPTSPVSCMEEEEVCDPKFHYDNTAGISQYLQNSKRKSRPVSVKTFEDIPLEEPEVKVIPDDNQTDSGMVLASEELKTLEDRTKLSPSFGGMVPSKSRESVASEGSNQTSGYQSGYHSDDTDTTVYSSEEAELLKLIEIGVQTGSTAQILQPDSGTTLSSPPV
Glycogen synthase kinase-3 beta (Homo sapiens), sequence (P49841 whole entry, looked up): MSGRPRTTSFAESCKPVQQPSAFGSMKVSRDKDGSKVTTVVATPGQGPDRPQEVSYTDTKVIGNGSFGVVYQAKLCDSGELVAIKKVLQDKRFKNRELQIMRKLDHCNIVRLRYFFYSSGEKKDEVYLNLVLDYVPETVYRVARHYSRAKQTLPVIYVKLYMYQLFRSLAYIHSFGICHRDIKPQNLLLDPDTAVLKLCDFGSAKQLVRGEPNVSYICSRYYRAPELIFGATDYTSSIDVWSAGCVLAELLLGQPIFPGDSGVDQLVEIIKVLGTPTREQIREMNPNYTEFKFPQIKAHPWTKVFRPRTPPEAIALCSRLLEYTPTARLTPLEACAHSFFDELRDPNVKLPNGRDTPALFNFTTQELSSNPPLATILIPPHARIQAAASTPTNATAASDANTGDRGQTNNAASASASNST
Serine/threonine-protein kinase pim-2 (Homo sapiens), sequence (Q9P1W9 whole entry, looked up): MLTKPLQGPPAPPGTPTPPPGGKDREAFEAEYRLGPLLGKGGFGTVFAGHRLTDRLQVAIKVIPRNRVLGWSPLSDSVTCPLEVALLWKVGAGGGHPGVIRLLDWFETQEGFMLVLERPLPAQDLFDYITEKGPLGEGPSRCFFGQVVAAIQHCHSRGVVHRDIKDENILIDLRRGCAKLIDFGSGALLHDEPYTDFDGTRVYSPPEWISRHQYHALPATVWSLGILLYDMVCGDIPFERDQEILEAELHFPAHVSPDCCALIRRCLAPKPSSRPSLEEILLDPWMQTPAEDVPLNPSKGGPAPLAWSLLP
Serine/threonine-protein kinase Nek2 (Homo sapiens), sequence (P51955 whole entry): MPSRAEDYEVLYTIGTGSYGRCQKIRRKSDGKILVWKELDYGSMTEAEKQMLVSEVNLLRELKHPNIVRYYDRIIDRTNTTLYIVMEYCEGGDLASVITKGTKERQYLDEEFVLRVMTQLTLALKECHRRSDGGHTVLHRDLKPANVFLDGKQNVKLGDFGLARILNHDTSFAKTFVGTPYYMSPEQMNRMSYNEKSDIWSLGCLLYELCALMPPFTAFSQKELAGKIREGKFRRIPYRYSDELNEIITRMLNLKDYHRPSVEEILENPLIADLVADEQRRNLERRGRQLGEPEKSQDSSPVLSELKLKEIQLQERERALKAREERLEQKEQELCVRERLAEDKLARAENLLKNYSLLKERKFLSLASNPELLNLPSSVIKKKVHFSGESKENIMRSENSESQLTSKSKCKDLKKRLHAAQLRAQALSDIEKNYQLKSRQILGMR
Serine/threonine-protein kinase TAO3 (Homo sapiens), sequence (Q9H2K8 whole entry): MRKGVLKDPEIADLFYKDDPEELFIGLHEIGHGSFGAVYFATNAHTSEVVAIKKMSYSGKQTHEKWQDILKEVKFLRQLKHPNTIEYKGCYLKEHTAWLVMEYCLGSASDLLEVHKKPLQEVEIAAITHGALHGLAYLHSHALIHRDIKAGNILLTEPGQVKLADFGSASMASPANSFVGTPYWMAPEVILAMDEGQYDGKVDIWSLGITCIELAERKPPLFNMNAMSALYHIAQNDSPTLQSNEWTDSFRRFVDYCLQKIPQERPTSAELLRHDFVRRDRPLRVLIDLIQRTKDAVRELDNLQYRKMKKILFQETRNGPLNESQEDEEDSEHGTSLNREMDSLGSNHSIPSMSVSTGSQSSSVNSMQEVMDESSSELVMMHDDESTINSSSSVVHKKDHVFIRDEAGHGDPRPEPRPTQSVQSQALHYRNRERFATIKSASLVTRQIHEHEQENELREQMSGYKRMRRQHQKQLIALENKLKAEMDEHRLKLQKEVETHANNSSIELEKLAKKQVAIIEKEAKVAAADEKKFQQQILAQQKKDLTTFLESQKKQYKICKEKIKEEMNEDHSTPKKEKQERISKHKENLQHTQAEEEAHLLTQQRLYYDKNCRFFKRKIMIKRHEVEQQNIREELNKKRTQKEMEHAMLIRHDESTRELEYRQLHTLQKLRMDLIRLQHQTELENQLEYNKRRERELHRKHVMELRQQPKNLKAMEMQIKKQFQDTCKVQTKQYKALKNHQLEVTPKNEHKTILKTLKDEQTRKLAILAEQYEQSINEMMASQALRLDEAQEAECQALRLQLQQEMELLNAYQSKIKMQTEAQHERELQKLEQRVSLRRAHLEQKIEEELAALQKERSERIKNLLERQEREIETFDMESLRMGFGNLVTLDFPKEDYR
3-phosphoinositide-dependent protein kinase 1 (Homo sapiens), sequence (O15530 whole entry): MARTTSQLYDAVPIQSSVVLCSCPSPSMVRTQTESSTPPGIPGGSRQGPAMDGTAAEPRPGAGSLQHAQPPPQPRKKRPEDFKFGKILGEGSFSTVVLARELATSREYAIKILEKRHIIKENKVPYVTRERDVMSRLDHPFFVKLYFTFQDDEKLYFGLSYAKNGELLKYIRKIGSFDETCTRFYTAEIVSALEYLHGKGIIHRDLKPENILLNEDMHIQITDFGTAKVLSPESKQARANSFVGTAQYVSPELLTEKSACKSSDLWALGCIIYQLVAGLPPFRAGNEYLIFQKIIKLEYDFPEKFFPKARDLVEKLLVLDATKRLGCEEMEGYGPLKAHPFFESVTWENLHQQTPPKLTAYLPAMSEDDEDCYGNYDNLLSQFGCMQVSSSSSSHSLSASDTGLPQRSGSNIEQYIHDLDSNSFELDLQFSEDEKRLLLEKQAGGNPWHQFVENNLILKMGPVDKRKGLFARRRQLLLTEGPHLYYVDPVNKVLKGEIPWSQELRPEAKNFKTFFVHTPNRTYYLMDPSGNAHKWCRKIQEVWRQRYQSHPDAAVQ
Calcium/calmodulin-dependent protein kinase type 1 (Homo sapiens), sequence (Q14012 whole entry, looked up): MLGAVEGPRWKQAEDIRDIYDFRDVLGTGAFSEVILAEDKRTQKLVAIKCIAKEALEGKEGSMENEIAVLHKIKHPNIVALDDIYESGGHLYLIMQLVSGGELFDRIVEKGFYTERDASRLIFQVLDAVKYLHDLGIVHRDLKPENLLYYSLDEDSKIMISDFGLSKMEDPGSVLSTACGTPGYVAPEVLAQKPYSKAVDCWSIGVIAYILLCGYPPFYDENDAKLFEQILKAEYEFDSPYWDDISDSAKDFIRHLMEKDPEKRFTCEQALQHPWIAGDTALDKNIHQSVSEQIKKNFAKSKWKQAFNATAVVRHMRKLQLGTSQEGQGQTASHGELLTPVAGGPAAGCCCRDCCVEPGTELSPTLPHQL
Mitogen-activated protein kinase 14 (Homo sapiens), sequence (Q16539 whole entry): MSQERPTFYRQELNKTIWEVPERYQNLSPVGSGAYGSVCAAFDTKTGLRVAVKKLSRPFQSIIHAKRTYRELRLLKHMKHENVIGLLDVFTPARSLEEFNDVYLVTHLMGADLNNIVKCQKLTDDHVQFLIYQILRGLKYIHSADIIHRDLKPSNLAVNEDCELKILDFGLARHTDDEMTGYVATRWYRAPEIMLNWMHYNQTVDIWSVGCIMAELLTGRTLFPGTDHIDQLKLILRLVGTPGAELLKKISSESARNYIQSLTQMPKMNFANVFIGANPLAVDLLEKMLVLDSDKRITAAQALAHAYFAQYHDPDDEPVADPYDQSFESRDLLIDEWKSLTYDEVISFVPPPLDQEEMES

inhibition [1]: 10%
inhibition [2]: 20%
inhibition [3]: 0%
half-life at 1 µM [4]: > 2 h
inhibition [5]: 30%
inhibition [6]: 10%
inhibition [7]: 10%
inhibition [8]: 20%
inhibition [10]: 0%
inhibition [11]: 40%
inhibition [12]: 20%
inhibition [13]: 0%
inhibition [14]: 10%
inhibition [15]: 10%
inhibition [16]: 10%
inhibition at 3 µM (CYP2D6): 0%
inhibition [17]: 20%
inhibition [18]: 10%
inhibition [19]: 10%
inhibition [20]: 20%
inhibition [21]: 0%
inhibition [22]: 10%
inhibition [23]: 10%
inhibition [24]: 20%
inhibition [25]: 0%
inhibition [26]: 10%
inhibition [27]: 0%
inhibition [28]: 0%
inhibition [29]: 0%
inhibition [30]: 20%
inhibition [31]: 10%
inhibition [32]: 10%
inhibition [33]: 0%
inhibition [34]: 10%
inhibition [35]: 10%
inhibition [36]: 0%
inhibition at 3 µM (CYP3A4): 0%
inhibition [37]: 0%
inhibition [38]: 0%
inhibition [39]: 10%
inhibition [40]: 10%
inhibition [41]: 40%
inhibition [42]: 10%
inhibition [43]: 0%
inhibition [44]: 0%
inhibition [45]: 0%
inhibition [46]: 10%
inhibition [47]: 10%
inhibition [48]: 10%
inhibition at 3 µM (CYP2C9): 55%
inhibition [49]: 10%
SMILES: CC(C)(C)c1cc(C(=O)O)c(NC(=O)Nc2ccc3[nH]ncc3c2)s1
inhibition (INH) [9]: 0%
